Experimental data taken from ChEMBL document CHEMBL1132284, “Potent, orally active GPIIb/IIIa antagonists containing a nipecotic acid subunit. Structure-activity studies leading to the discovery of RWJ-53308” (J Med Chem, 1999).

Columns and labels:
Canis familiaris [1] = test: Ex vivo duration of inhibition of ADP-induced canine platelet aggregation by 3 mg/kg.; assay type: functional, Canis lupus familiaris
Outline: (§1)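 Fasted mongrel dogs (8–22 kg, n = 3) given compound orally by stomach tube in 10 mL water. Citrated cephalic-vein blood drawn pre-dose and at 30, 60, 90, 120, 180, 240, 360 min. PRP adjusted to 300 000/μL with PPP, warmed 2 min at 37 °C, and aggregated with 20 μM ADP, read as light transmission. Inhibition is drug versus vehicle; duration is time at ≥50% inhibition.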

Homo sapiens = species on record: Homo sapiens; test: In vitro inhibitory potency against human gel filtered platelet (GFP) aggregation; assay type: functional
Outline: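 Human gel-filtered platelets, aggregation induced by thrombin; IC50; n = 2.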

[2] = target: Integrin alpha-IIb/beta-3 (Homo sapiens, UniProt P05106+P08514); test: In vitro inhibition of biotinylated fibrinogen binding to immobilized fibrinogen receptor.; assay type: protein-complex assay
Sequence of Integrin alpha-IIb/beta-3 (P05106 27-788 limits assumed): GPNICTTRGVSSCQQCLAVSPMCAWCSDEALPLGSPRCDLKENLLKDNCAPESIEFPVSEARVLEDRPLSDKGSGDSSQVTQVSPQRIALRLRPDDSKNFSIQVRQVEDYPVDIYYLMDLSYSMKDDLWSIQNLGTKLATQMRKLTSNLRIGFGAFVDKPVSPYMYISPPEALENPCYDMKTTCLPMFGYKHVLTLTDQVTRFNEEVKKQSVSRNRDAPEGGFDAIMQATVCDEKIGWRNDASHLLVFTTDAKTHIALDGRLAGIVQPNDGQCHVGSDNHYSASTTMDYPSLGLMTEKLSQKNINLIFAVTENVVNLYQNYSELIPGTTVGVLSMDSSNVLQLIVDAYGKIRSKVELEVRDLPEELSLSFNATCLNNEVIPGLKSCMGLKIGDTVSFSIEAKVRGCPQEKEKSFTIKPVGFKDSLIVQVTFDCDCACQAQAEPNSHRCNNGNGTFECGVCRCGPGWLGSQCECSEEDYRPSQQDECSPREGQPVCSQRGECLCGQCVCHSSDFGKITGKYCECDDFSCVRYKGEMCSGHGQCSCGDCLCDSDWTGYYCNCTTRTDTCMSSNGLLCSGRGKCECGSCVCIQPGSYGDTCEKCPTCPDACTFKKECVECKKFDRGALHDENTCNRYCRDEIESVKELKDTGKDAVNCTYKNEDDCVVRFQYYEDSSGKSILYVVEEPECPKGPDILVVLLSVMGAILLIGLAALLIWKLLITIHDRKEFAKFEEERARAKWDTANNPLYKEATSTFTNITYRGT
Sequence of Integrin alpha-IIb/beta-3 (P08514 32-887 limits assumed): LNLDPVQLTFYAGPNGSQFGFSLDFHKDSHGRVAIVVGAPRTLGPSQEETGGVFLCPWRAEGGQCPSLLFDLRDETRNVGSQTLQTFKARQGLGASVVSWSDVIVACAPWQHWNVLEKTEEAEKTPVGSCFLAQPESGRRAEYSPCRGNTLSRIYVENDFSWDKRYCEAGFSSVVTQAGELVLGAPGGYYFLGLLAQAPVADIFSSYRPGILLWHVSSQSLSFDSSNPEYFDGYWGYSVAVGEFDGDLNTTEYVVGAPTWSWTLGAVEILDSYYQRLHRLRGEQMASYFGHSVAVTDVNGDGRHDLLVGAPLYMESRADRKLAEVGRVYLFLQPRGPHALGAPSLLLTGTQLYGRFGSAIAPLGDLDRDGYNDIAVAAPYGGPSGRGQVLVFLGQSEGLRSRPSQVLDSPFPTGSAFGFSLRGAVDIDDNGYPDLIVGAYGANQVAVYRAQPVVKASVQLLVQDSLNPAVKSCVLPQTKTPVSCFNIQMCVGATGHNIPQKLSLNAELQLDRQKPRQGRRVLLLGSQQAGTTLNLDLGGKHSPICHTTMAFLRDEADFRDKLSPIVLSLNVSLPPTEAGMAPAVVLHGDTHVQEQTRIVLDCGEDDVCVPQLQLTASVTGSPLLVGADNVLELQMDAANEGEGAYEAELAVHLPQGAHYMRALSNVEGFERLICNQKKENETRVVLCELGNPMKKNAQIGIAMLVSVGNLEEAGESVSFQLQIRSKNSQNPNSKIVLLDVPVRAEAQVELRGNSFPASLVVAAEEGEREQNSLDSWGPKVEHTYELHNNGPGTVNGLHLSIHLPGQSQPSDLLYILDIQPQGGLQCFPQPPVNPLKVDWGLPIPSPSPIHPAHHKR
Sequence of Integrin alpha-IIb/beta-3 (P08514 891-1039 limits assumed): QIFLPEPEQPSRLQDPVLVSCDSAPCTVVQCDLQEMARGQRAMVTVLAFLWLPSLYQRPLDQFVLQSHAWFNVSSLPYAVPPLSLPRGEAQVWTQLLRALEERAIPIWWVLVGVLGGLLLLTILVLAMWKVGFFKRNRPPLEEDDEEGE
Outline: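 Binding of biotinylated fibrinogen to immobilized purified GPIIb/IIIa, solid phase; IC50; n = 2.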

Canis familiaris [3] = test: Inhibitory activity tested in ex vivo (canine) against ADP-induced platelet aggregation at the dose of 1 mg/kg; assay type: functional, Canis lupus familiaris; outline: as §1
Canis familiaris [4] = test: Inhibitory activity tested in ex vivo (canine) against ADP-induced platelet aggregation at the dose of 10 mg/kg; assay type: functional, Canis lupus familiaris

SMILES	Duration (Canis familiaris [1])	IC50 (Homo sapiens; Homo sapiens)	IC50 [2]	further results
O=C(O)CCNC(=O)[C@@H]1CCCN(C(=O)CCC2CCNCC2)C1	120 min	270 nM	4.8 nM	–
O=C(O)C[C@@H](Cc1ccccc1)NC(=O)[C@@H]1CCCN(C(=O)CCC2CCNCC2)C1	–	970 nM	0.37 nM	–
O=C(O)CC(NC(=O)C1CCCN(C(=O)CCC2CCNCC2)C1)c1cncc(-c2cccs2)c1 (centres undefined)	–	–	1.5 nM	–
O=C(O)C[C@H](NC(=O)[C@@H]1CCCN(C(=O)CCC2CCNCC2)C1)c1cncc(CCc2ccccc2)c1	180 min	30 nM	0.66 nM	–
O=C(O)CC(NC(=O)C1CCCN(C(=O)CCC2CCNCC2)C1)c1cncc(Br)c1 (centres undefined)	–	–	3 nM	–
O=C(O)C[C@@H](NC(=O)[C@@H]1CCCN(C(=O)CCC2CCNCC2)C1)c1cccs1	–	90 nM	0.1 nM	–
CC(C)(C)C#C[C@@H](CC(=O)O)NC(=O)[C@@H]1CCCN(C(=O)CCC2CCNCC2)C1	–	–	42 nM	–
O=C(O)C(O)CNC(=O)[C@@H]1CCCN(C(=O)CCC2CCNCC2)C1 (some centres undefined)	–	1600 nM	3.5 nM	–
COc1ccccc1-c1cncc(C(CC(=O)O)NC(=O)C2CCCN(C(=O)CCC3CCNCC3)C2)c1 (centres undefined)	–	–	12 nM	–
O=C(O)CC(NC(=O)C1CCCN(C(=O)CCC2CCNCC2)C1)c1cncc(-c2ccccc2)c1 (centres undefined)	–	–	1.8 nM	–
C[C@H](CC(=O)O)NC(=O)[C@@H]1CCCN(C(=O)CCC2CCNCC2)C1	–	8000 nM	13.5 nM	–
Cc1ccc(-c2cncc(C(CC(=O)O)NC(=O)C3CCCN(C(=O)CCC4CCNCC4)C3)c2)cc1 (centres undefined)	–	–	24 nM	–
COC(=O)C[C@H](NC(=O)[C@@H]1CCCN(C(=O)CCC2CCNCC2)C1)c1cccnc1	60 min	41000 nM	7.2 nM	–
O=C(O)C[C@@H](NC(=O)[C@@H]1CCCN(C(=O)CCC2CCNCC2)C1)c1ccc(Cl)s1	–	40 nM	0.1 nM	–
O=C(O)CC(NC(=O)C1CCCN(C(=O)CCC2CCNCC2)C1)c1cncc(-c2cc3ccccc3o2)c1 (centres undefined)	–	–	36 nM	–
O=C(O)C[C@@H](NC(=O)[C@@H]1CCCN(C(=O)CCC2CCNCC2)C1)c1cnc2ccccc2c1 (stereo in doubt; 33)	–	–	0.18 nM	–
O=C(O)C[C@H](NC(=O)[C@@H]1CCCN(C(=O)CCC2CCNCC2)C1)c1ccc(Cl)nc1	210 min	20 nM	0.14 nM	–
O=C(O)C[C@H](NC(=O)[C@@H]1CCCN(C(=O)CCC2CCNCC2)C1)c1cncc(Br)c1	180 min	20 nM	0.21 nM	–
O=C(O)C[C@H](NC(=O)[C@@H]1CCN(C(=O)/C=C/C2CCNCC2)C1)c1cccnc1	360 min	140 nM	0.58 nM	–
O=C(O)CC(NC(=O)C1CCCN(C(=O)CCC2CCNCC2)C1)c1cncc(-c2ccc(Cl)s2)c1 (centres undefined)	–	–	57 nM	–
COc1ccc(-c2cncc(C(CC(=O)O)NC(=O)C3CCCN(C(=O)CCC4CCNCC4)C3)c2)cc1 (centres undefined)	–	–	11 nM	–
CC(C)(C)C#C[C@H](CC(=O)O)NC(=O)[C@@H]1CCCN(C(=O)CCC2CCNCC2)C1	–	31000 nM	5.6 nM	–
O=C(O)C[C@H](NC(=O)[C@@H]1CCCN(C(=O)CCC2CCNCC2)C1)c1ccc(-c2ccsc2)nc1	150 min	200 nM	0.37 nM	–
O=C(O)CC(NC(=O)C1CCCN(C(=O)CCC2CCNCC2)C1)c1cncc(-c2ccsc2)c1 (centres undefined)	–	–	2 nM	–
C#Cc1cncc([C@H](CC(=O)O)NC(=O)[C@@H]2CCCN(C(=O)CCC3CCNCC3)C2)c1	–	30 nM	0.24 nM	–

SMILES	Duration (Canis familiaris [1])	IC50 (Homo sapiens; Homo sapiens)	IC50 [2]	further results
C#C[C@H](CC(=O)OCC)NC(=O)CCC(=O)Nc1ccc(C(=N)N)cc1 [XEMILOFIBAN]	>180 min	300 nM	2 nM	–
O=C(O)CC(NC(=O)C1CCCN(C(=O)CCC2CCNCC2)C1)c1cncc(-c2cccc([N+](=O)[O-])c2)c1 (centres undefined)	–	–	14 nM	–
O=C(O)CC(NC(=O)C1CCCN(C(=O)CCC2CCNCC2)C1)c1cccnc1 (centres undefined)	–	–	3 nM	–
O=C(O)C[C@H](C#Cc1ccccc1)NC(=O)[C@@H]1CCCN(C(=O)CCC2CCNCC2)C1	–	80 nM	0.22 nM	Duration (Canis familiaris [3]): <30 min
O=C(O)C[C@@H](NC(=O)[C@@H]1CCCN(C(=O)CCC2CCNCC2)C1)c1ccc2c(c1)OCO2	180 min	20 nM	0.5 nM	–
O=C(O)C[C@H](NC(=O)[C@@H]1CCCN(C(=O)CCC2CCNCC2)C1)c1cncc(-c2ccccc2)c1	–	70 nM	0.52 nM	–
O=C(N[C@H](Cc1ccccc1)[C@@H](O)C(=O)O)[C@@H]1CCCN(C(=O)CCC2CCNCC2)C1	–	210 nM	17.9 nM	–
O=C(O)C[C@@H](C#Cc1ccccc1)NC(=O)[C@@H]1CCCN(C(=O)CCC2CCNCC2)C1	–	3500 nM	0.29 nM	–
O=C(O)C[C@H](NC(=O)[C@@H]1CCCN(C(=O)/C=C/C2CCNCC2)C1)c1cccnc1	210 min	160 nM	0.81 nM	–
Cc1ccc([C@H](CC(=O)O)NC(=O)[C@@H]2CCCN(C(=O)CCC3CCNCC3)C2)cn1	210 min	30 nM	0.13 nM	–
Nc1cccc(-c2cncc(C(CC(=O)O)NC(=O)C3CCCN(C(=O)CCC4CCNCC4)C3)c2)c1 (centres undefined)	–	–	3.6 nM	–
O=C(O)CC(NC(=O)C1CCCN(C(=O)CCC2CCNCC2)C1)c1cncc(-c2cccc3ccccc23)c1 (centres undefined)	–	–	26 nM	–
O=C(O)C[C@@H](NC(=O)[C@@H]1CCCN(C(=O)CCC2CCNCC2)C1)c1cccnc1	360 min	60 nM	0.36 nM	–
O=C(O)C[C@H](NC(=O)[C@@H]1CCCN(C(=O)CCC2CCNCC2)C1)c1cncc(C#Cc2ccccc2)c1	–	40 nM	0.85 nM	Duration (Canis familiaris [3]): <30 min
O=C(C[C@H](NC(=O)[C@@H]1CCCN(C(=O)CCC2CCNCC2)C1)c1cccnc1)OCCC1CCCCC1	120 min	2200 nM	3.8 nM	–
O=C(O)C[C@@H](NC(=O)[C@@H]1CCCN(C(=O)CCC2CCNCC2)C1)c1cnc2ccccc2c1 (stereo in doubt; 34)	–	–	0.37 nM	IC50 (Homo sapiens): 1200 nM
CN1CCC(CCC(=O)N2CCC[C@@H](C(=O)N[C@H](CC(=O)O)c3ccc4c(c3)OCO4)C2)CC1	–	840 nM	0.24 nM	Duration (Canis familiaris [4]): 120 min
O=C(O)C[C@H](NC(=O)[C@H]1CN(C(=O)CCC2CCNCC2)CCN1)c1cccnc1	–	600 nM	1.7 nM	–
O=C(O)C[C@H](NC(=O)[C@@H]1CCCN(C(=O)CCC2CCNCC2)C1)c1cnc(Cl)c(Cl)c1	150 min	220 nM	0.34 nM	–
CCOC(=O)C[C@@H](NC(=O)[C@@H]1CCCN(C(=O)CCC2CCNCC2)C1)c1ccc2c(c1)OCO2	<30 min	36000 nM	48 nM	–
COc1ncc([C@H](CC(=O)O)NC(=O)[C@@H]2CCCN(C(=O)CCC3CCNCC3)C2)cc1Cl	30 min	90 nM	3.8 nM	–
O=C(O)CC(NC(=O)C1CCCN(C(=O)CCC2CCNCC2)C1)c1cncc(-c2ccc3ccccc3c2)c1 (centres undefined)	–	–	57 nM	–
O=C(O)C[C@@H](NC(=O)[C@@H]1CCCN(C(=O)CCC2CCNCC2)C1)c1ncc(C(F)(F)F)cc1Cl	30 min	11800 nM	66.8 nM	–
COc1cccc(-c2cncc(C(CC(=O)O)NC(=O)C3CCCN(C(=O)CCC4CCNCC4)C3)c2)c1 (centres undefined)	–	–	11 nM	–
N=CN1CCC(CCC(=O)N2CCC[C@@H](C(=O)N[C@@H](CC(=O)O)c3cccnc3)C2)CC1	90 min	350 nM	0.75 nM	–
